Experimental findings from PubChem BioAssay AID463202 (Sanford-Burnham Center for Chemical Genomics, 2010) are described below.

Molecules are shown by their SMILES. Activity calls are given as the source filed them.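 Rule for the calls: active = inhibition above 50% relative to controls in each of two repeat datasets, tested at 10 µM; inactive = the rest.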

As usually defined, the inhibition is the change of the read-out against control, counted positive when it falls.

Chain of Vasopressin V2 receptor (Homo sapiens) (P30518 whole entry, looked up): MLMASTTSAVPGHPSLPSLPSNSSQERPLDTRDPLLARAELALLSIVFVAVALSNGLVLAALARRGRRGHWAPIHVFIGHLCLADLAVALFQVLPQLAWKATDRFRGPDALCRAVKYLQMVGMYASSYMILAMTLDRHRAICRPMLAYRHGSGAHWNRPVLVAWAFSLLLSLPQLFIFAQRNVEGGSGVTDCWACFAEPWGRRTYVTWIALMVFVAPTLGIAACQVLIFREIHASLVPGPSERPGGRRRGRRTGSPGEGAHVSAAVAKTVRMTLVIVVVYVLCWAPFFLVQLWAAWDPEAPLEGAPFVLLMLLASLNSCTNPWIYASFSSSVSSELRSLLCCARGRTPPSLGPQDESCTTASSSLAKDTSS

The target in this experiment is Vasopressin V2 receptor (Homo sapiens) (UniProt P30518). As to the kind of experiment: vasopressin V2 receptor antagonists, SAR follow-up, selectivity assay for GPR35 antagonist project, imaging, beta-arrestin-GFP, U2OS, antagonist mode (AID 463202). As to conditions: U2OS AVPR2 beta-arrestin-GFP translocation imaging; at 10 µM; hits give high values. An outline of the steps:
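Material: U2OS cells expressing human vasopressin V2 receptor and GFP-β-arrestin; also added: 16 nM vasopressin agonist; dosing: single compound dose of 10 µM; times: 15 min compound pre-incubation, then 40 min agonist exposure; measured by: 40x fluorescence imaging, wavelet analysis of GFP-β-arrestin spots; read-out basis: percent activity from aggregate counts, scaled between vasopressin controls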
As for `O=C(CCCN1C(=O)/C(=C\c2ccccc2)SC1=S)Nc1cccc(C(=O)O)c1`, the inhibition is 15.9% (inactive).

In the case of `Clc1ccc(Cn2ncc3c(N4CCN(c5ccccc5)CC4)ncnc32)cc1`, the inhibition was 3.4% (inactive).

`Cc1nc(N2CCC(C)CC2)c2c(C)c(C(=O)Nc3ccc4c(c3)OCCO4)sc2n1`: the inhibition was -5.7% (inactive).

In the case of `Cc1ccc(/C=C2\SC(=S)N(CCCC(=O)Nc3cccc(C(=O)O)c3)C2=O)cc1`, the inhibition was 8.2% (inactive).

For the compound `Cc1ccccc1N1CCN(c2ncnc3c2cnn3Cc2ccc(Cl)cc2)CC1`, the inhibition is 7.6% (inactive).

In the case of `O=C(CCCN1C(=O)S/C(=C\C=C\c2ccccc2)C1=O)Nc1ccc(C(=O)O)cc1`, the inhibition was 18.2% (inactive).

`O=C(Nc1ccc2nc(SCc3ccccc3)sc2c1)c1ccccc1C(=O)N1CCOCC1`: the inhibition was 3.3% (inactive).

In the case of `CC(/C=C1\SC(=S)N(CCCC(=O)Nc2ccc(C(=O)O)c(O)c2)C1=O)=C\c1ccccc1`, the inhibition was 30% (inactive).

`CC(C)c1ccc(NC(=O)CSc2nc3ccsc3c(=O)n2Cc2ccc(C(=O)O)cc2)cc1`: the inhibition was 22.9% (inactive).

With `O=C(Nc1ccc2nc(SCc3ccc(Cl)cc3)sc2c1)c1ccccc1C(=O)N1CCOCC1`, the inhibition is -0.8% (inactive).

For the compound `O=C(CCCN1C(=O)/C(=C/c2ccc3c(c2)OCO3)SC1=S)Nc1ccc(C(=O)O)cc1`, the inhibition is -6.5% (inactive).

Turning to `O=C(CCCN1C(=O)S/C(=C/c2ccccc2)C1=S)Nc1ccc(C(=O)O)cc1`, the inhibition was 0.7% (inactive).

On to `COc1cccc(/C=C2\SC(=S)N(CCCC(=O)Nc3ccc(C(=O)O)cc3)C2=O)c1`, for which the inhibition was -2.9% (inactive).

`O=C(CCCN1C(=O)S/C(=C/C=C/c2ccccc2)C1=O)Nc1ccc(C(=O)O)cc1`: the inhibition was 8.9% (inactive).

Take `COc1ccc(/C=C2\SC(=S)N(CCCC(=O)Nc3ccc(C(=O)O)c(O)c3)C2=O)cc1OC`: the inhibition is 22.9% (inactive).

For `O=C(CCCN1C(=O)/C(=C/c2ccc3c(c2)OCO3)SC1=S)Nc1ccc(C(=O)O)c(O)c1`, the inhibition is 28.4% (inactive).

On to `CC(/C=C1\SC(=S)N(CCCC(=O)Nc2ccc(C(=O)O)cc2)C1=O)=C\c1ccccc1`, for which the inhibition is 18.5% (inactive).

Take `Cc1ccc(Cn2ncc3c(N4CCN(c5ccccc5C)CC4)ncnc32)cc1`: the inhibition is 36.9% (inactive).

`COc1ccc(/C=C2\SC(=S)N(CCCC(=O)Nc3ccc(O)cc3)C2=O)cc1`: the inhibition is 25.3% (inactive).

For `CC(C)(C)c1ccc(OCCC(=O)NCCc2ccc(S(N)(=O)=O)cc2)cc1`, the inhibition was 12.5% (inactive).

With `O=C(CCCN1C(=O)/C(=C/c2ccc3c(c2)OCO3)SC1=S)Nc1cccc(C(=O)O)c1`, the inhibition is 13.2% (inactive).

Consider `Cc1ccc(/C=C2\SC(=S)N(CCCC(=O)Nc3ccc(O)cc3)C2=O)cc1`, for which the inhibition was 9.2% (inactive).

For the compound `CCOC(=O)c1ccc(NC(=O)CCCN2C(=O)/C(=C/c3ccc(C)cc3)SC2=S)cc1`, the inhibition was 28.8% (inactive).

Consider `COc1ccc(/C=C2\SC(=S)N(CCCC(=O)Nc3cccc(C(=O)O)c3)C2=O)cc1OC`, for which the inhibition was 27.3% (inactive).

Regarding `O=C(CCCN1C(=O)/C(=C\c2ccccc2)SC1=S)Nc1ccc(C(=O)O)cc1`, the inhibition was 4.8% (inactive).

On to `Cc1c(C(=O)Nc2ccc3c(c2)OCCO3)sc2ncnc(N3CCC(C)CC3)c12`, for which the inhibition is -3.7% (inactive).

Regarding `CCc1ccc(/C=C2\SC(=S)N(CCCC(=O)Nc3ccc(C(=O)O)cc3)C2=O)cc1`, the inhibition was -6.8% (inactive).

On to `CCOc1ccc(NC(=O)CSc2nc3ccsc3c(=O)n2Cc2ccc(C(=O)O)cc2)cc1`, for which the inhibition was 15.5% (inactive).

As for `O=C(CCCN1C(=O)/C(=C/c2ccccc2)SC1=S)Nc1ccc(C(=O)O)c(O)c1`, the inhibition is 51.3% (inactive).

For `COc1ccc(/C=C2/SC(=S)N(CCCC(=O)Nc3ccc(O)cc3)C2=O)cc1`, the inhibition was 1.8% (inactive).
